Activity calls are given as the source filed them.
Legend:
[1] = tested on: Mast/stem cell growth factor receptor Kit (Homo sapiens), P10721 [A829P]; assay: Binding affinity to human partial length KIT A829P mutant (I571 to D952 residues) expressed in mammalian expression system assessed as remaining unbound target protein level at 1000 nM by Kinomescan method relative to control
Procedure, shortened: (§1)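 KINOMEscan competition-binding profiling across the panel of 468 kinases and mutants, with inhibitor tested at 1 μM. Binding is expressed as percent of control, with DMSO as the reference control.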

[2] = target: Serine/threonine-protein kinase PLK4 (Homo sapiens) (UniProt O00444); assay: Binding affinity to wild-type human partial length PLK4 (M1 to S273 residues) expressed in mammalian expression system assessed as remaining unbound target protein level at 1000 nM by Kinomescan method relative to control
[3] = target: Rhodopsin kinase GRK7 (Homo sapiens) (UniProt Q8WTQ7); assay: Binding affinity to wild-type human full length GRK7 (M1 to L553 residues) expressed in mammalian expression system assessed as remaining unbound target protein level at 1000 nM by Kinomescan method relative to control
Procedure, shortened: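 Single-point competition binding screen across a panel of 468 kinases and mutants, with the inhibitor at 1 μM. Binding is read out as percent of a DMSO control, and targets below 1 percent control were classed as strong binders.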

[4] = target: Proto-oncogene tyrosine-protein kinase receptor Ret (Homo sapiens) (UniProt P07949); assay: Binding affinity to wild-type human partial length RET (E713 to D1014 residues) expressed in bacterial expression system assessed as remaining unbound target protein level at 1000 nM by Kinomescan method relative to control
[5] = target: Serine/threonine-protein kinase 3 (Homo sapiens) (UniProt Q13188); assay: Binding affinity to wild-type human partial length MST2 (D17 to E318 residues) expressed in bacterial expression system assessed as remaining unbound target protein level at 1000 nM by Kinomescan method relative to control
Procedure, shortened: (§2)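 KINOMEscan binding panel of 468 kinases/mutants. Inhibitor was tested at a single concentration of 1 μM. Binding is reported as percent of control, defined relative to a DMSO control.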

[6] = tested on: Hepatocyte growth factor receptor (Homo sapiens), P08581 [Y1235D]; assay: Binding affinity to human partial length MET Y1235D mutant (D1010 to S1367 residues) expressed in bacterial expression system assessed as remaining unbound target protein level at 1000 nM by Kinomescan method relative to control; procedure, shortened: as §1
[7] = Cmax in Sprague-Dawley rat at 20 mg/kg, po by LC-MS/MS analysis; type: ADME, organism-based; parameters: dose 20 mg/kg, route oral; details: in vivo
[8] = target: Tyrosine-protein kinase JAK1 (Homo sapiens) (UniProt P23458); assay: Binding affinity to wild-type human partial length JAK1 JH2 pseudokinase domain (R537 to D855 residues) expressed in mammalian expression system assessed as remaining unbound target protein level at 1000 nM by Kinomescan method relative to control; procedure, shortened: as §2
[9] = target: Mitogen-activated protein kinase kinase kinase 10 (Homo sapiens) (UniProt Q02779); assay: Binding affinity to wild-type human partial length MLK2 (V52 to W380 residues) expressed in bacterial expression system assessed as remaining unbound target protein level at 1000 nM by Kinomescan method relative to control; procedure, shortened: as §2
[10] = target: NUAK family SNF1-like kinase 2 (Homo sapiens) (UniProt Q9H093); assay: Binding affinity to wild-type human partial length SNARK (P22 to A333 residues) expressed in mammalian expression system assessed as remaining unbound target protein level at 1000 nM by Kinomescan method relative to control
[11] = target: Serine/threonine-protein kinase 32B (Homo sapiens) (UniProt Q9NY57); assay: Binding affinity to wild-type human full length YANK2 (M1 to S414 residues) expressed in bacterial expression system assessed as remaining unbound target protein level at 1000 nM by Kinomescan method relative to control
Procedure, shortened: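 Profiled in a KINOMEscan binding panel with the inhibitor at a single concentration of 1 μM. Binding to each kinase was read out as percent of control, relative to a DMSO control. Strong binders were defined as those with a percent control value below 1.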

[12] = target: Testis-specific serine/threonine-protein kinase 3 (Homo sapiens) (UniProt Q96PN8); assay: Binding affinity to wild-type human full length TSSK3 (M1 to T268 residues) expressed in mammalian expression system assessed as remaining unbound target protein level at 1000 nM by Kinomescan method relative to control
Procedure, shortened: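 KINOMEscan competition binding profile across a panel of 468 kinases and mutants, with the inhibitor tested at a single concentration of 1 μM. Binding is reported as percent of control, meaning signal relative to a DMSO control.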

[13] = target: Tyrosine-protein kinase ABL2 (Homo sapiens) (UniProt P42684); assay: Binding affinity to wild-type human ABL2 (A248 to G542 residues) expressed in bacterial expression system assessed as remaining unbound target protein level at 1000 nM by Kinomescan method relative to control
Procedure, shortened: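 KINOMEscan competitive binding profile at 1 μM inhibitor. Remaining target binding reported as percent of DMSO control.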

[14] = target: Cyclin-dependent kinase 9 (Homo sapiens, UniProt P50750); assay: Inhibition of CDK9 in human MV4-11 cells assessed as decrease in phosphorylation at Thr 186 residues up to 3 uM after 2 hrs by immunoblotting analysis; type: cell-based
[15] = target: Ephrin type-A receptor 3 (Homo sapiens) (UniProt P29320); assay: Binding affinity to wild-type human partial length EPHA3 (D604 to K889 residues) expressed in bacterial expression system assessed as remaining unbound target protein level at 1000 nM by Kinomescan method relative to control; procedure, shortened: as §2
[16] = target: Serine/threonine-protein kinase Nek2 (Homo sapiens) (UniProt P51955); assay: Binding affinity to wild-type human partial length NEK2 (M1 to K309 residues) expressed in bacterial expression system assessed as remaining unbound target protein level at 1000 nM by Kinomescan method relative to control
[17] = tested on: Mycobacterium tuberculosis; assay: Binding affinity to wild-type Mycobacterium tuberculosis partial length PKNB (M1 to G279 residues) expressed in mammalian expression system assessed as remaining unbound target protein level at 1000 nM by Kinomescan method relative to control
Procedure, shortened: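 KINOMEscan competition binding panel run at 1 μM inhibitor; binding reported as percent of DMSO control (remaining target bound versus vehicle).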

[18] = target: Myosin light chain kinase 2, skeletal/cardiac muscle (Homo sapiens) (UniProt Q9H1R3); assay: Binding affinity to wild-type human partial length MYLK2 (D258 to K570 residues) expressed in bacterial expression system assessed as remaining unbound target protein level at 1000 nM by Kinomescan method relative to control; procedure, shortened: as §2
[19] = tested on: SKM-1; assay: Antiproliferative activity against human SKM1 cells after 72 hrs by Celltiter-Glo assay; type: functional; details: SKM-1, 72 h
Procedure, shortened: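 Cells seeded at 3000/well in 96-well plates, exposed to serially diluted compound for 72 h at 37 °C, 5% CO2. Viability read by CellTiter-Glo luminescence and normalized to DMSO control. GI50 derived from curve fit, mean of three independent measurements. Culture media: DMEM/10% FBS for adherent lines; IMDM for MV4-11 and MEC-1/2; RPMI 1640 for suspension lines and CHL.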

Chain of Serine/threonine-protein kinase Nek2 (Homo sapiens) (P51955 whole entry, the tested form may be a part): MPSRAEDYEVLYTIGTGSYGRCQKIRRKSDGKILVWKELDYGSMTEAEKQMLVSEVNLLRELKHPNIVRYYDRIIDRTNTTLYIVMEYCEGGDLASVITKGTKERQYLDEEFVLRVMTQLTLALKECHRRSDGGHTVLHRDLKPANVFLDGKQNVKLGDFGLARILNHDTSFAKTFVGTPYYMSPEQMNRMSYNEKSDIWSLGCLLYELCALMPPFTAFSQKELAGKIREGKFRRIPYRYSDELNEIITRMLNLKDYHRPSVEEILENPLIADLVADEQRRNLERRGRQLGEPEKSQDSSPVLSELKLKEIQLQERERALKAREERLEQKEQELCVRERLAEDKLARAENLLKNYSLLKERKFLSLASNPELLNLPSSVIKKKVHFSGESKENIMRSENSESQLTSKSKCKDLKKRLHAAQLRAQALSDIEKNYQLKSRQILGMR
Chain of Ephrin type-A receptor 3 (Homo sapiens) (P29320 whole entry, the tested form may be a part): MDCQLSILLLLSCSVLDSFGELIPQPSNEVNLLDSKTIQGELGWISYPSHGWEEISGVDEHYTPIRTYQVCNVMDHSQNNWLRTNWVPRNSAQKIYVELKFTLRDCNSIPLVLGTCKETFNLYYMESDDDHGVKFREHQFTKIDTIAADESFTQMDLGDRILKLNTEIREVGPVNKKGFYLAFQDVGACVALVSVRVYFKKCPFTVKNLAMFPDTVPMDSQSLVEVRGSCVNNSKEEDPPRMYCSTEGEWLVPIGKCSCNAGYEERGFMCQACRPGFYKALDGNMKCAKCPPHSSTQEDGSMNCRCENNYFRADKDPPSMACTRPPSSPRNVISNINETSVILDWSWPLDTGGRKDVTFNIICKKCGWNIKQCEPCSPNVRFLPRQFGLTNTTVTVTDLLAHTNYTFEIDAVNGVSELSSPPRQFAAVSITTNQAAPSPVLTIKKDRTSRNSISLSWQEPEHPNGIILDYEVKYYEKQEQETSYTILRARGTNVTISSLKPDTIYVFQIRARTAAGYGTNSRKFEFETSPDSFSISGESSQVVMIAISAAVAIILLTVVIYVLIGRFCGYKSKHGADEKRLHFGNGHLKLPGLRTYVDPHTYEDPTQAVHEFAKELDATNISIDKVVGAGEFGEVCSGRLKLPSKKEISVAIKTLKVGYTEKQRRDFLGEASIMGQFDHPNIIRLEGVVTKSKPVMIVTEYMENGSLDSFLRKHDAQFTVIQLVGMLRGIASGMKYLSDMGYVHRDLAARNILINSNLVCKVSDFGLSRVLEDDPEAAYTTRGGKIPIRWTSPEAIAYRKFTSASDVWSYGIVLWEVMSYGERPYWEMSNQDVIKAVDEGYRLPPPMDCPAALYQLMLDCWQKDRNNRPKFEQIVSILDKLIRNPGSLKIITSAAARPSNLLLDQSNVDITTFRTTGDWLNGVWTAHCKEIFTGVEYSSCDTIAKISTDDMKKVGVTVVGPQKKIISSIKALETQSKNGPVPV
Chain of Serine/threonine-protein kinase 3 (Homo sapiens) (Q13188 whole entry, the tested form may be a part): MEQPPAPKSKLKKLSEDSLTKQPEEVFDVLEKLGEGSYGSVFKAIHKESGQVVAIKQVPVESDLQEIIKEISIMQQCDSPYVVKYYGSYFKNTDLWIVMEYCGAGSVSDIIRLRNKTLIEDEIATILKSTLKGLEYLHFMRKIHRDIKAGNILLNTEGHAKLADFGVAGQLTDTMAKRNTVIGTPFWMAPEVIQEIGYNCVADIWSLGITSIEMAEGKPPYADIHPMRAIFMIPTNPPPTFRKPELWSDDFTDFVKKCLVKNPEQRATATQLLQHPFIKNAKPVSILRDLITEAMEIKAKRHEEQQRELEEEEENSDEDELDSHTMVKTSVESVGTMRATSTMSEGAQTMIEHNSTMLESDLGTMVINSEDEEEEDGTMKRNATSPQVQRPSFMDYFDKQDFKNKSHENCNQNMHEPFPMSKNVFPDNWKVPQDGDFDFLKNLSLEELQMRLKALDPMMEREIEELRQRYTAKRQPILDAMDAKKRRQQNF
Chain of Cyclin-dependent kinase 9 (P50750 whole entry, the tested form may be a part): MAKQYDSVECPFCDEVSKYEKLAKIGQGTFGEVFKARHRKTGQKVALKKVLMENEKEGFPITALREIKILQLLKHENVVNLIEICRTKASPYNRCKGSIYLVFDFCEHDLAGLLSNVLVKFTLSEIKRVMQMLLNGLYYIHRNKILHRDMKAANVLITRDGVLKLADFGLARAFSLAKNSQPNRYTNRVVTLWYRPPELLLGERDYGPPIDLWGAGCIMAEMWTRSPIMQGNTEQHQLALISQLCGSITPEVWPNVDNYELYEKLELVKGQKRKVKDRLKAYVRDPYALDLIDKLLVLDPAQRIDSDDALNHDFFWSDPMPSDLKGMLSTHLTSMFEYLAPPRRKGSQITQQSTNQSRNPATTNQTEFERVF
Chain of Myosin light chain kinase 2, skeletal/cardiac muscle (Homo sapiens) (Q9H1R3 whole entry, the tested form may be a part): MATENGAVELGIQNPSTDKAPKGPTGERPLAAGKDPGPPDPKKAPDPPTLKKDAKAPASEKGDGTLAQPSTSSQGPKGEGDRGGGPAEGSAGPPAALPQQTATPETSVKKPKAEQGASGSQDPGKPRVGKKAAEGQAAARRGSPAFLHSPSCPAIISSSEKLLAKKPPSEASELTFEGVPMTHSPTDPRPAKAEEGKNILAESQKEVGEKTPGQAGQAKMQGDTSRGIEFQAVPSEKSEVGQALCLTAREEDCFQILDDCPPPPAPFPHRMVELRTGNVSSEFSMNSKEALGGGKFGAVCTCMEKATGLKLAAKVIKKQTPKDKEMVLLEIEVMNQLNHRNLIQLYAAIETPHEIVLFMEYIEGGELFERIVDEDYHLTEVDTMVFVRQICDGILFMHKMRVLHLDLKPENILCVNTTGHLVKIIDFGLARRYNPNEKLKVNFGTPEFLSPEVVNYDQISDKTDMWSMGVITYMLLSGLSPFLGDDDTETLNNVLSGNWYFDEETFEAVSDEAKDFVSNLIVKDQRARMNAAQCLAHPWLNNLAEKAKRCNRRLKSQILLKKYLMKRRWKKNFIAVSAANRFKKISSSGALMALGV
Chain of Serine/threonine-protein kinase 32B (Homo sapiens) (Q9NY57 whole entry, the tested form may be a part): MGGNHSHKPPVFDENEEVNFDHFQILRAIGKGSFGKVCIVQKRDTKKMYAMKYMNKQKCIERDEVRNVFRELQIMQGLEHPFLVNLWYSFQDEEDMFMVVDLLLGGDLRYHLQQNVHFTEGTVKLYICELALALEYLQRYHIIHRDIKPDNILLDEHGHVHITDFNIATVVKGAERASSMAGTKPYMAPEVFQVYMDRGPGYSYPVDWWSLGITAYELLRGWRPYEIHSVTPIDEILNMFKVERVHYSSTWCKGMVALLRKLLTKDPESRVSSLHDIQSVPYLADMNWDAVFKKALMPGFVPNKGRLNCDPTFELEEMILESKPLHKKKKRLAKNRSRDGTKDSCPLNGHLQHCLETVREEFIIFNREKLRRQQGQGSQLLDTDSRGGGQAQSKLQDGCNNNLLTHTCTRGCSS
Chain of Rhodopsin kinase GRK7 (Homo sapiens) (Q8WTQ7 whole entry, the tested form may be a part): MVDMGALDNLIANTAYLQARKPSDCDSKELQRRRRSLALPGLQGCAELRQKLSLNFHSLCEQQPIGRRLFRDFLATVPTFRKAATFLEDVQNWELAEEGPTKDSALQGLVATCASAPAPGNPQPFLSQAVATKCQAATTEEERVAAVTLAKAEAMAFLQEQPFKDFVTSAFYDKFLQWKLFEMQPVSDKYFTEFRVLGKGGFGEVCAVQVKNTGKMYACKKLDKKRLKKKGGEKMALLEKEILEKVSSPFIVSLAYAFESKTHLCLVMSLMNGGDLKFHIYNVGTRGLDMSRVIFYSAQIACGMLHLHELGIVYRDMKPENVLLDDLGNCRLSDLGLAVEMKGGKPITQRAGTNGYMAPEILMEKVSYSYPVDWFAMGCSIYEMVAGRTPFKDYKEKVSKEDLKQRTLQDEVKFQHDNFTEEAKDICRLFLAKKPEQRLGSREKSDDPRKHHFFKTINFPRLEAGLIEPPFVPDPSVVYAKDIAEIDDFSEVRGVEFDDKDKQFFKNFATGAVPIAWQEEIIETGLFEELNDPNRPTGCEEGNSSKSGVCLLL
Chain of Tyrosine-protein kinase JAK1 (Homo sapiens) (P23458 whole entry, the tested form may be a part): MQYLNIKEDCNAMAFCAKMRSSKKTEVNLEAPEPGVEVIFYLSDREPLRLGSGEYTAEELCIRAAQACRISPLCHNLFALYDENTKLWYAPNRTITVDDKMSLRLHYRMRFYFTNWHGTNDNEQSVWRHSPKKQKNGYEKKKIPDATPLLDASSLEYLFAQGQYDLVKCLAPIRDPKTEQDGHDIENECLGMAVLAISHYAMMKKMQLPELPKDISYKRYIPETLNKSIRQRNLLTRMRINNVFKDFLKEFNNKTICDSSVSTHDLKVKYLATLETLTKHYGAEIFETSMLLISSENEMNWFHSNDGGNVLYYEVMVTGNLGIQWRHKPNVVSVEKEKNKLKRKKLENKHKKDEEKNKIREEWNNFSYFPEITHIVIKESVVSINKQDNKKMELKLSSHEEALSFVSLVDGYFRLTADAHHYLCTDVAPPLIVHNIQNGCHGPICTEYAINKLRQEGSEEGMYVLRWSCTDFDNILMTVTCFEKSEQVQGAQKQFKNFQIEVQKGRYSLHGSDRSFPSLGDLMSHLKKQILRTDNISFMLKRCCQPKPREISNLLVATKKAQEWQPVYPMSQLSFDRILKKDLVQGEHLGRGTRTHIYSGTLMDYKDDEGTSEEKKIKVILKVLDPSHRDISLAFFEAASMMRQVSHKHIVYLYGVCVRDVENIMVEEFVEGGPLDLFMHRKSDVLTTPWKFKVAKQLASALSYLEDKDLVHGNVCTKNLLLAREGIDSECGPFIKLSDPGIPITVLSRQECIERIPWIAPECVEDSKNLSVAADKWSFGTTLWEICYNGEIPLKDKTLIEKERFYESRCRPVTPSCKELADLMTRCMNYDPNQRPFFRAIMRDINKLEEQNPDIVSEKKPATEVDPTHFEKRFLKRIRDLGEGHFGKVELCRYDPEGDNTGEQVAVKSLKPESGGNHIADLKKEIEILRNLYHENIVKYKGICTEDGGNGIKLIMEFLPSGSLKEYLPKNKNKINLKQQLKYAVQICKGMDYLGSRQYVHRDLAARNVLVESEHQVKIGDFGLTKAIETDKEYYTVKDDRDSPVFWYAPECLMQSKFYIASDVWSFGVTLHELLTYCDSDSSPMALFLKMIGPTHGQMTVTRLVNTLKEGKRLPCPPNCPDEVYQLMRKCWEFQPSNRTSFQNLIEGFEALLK

SMILES: COCCN[C@H]1CC[C@H](Nc2cc(-c3csc(NCC4(C#N)CCOCC4)n3)c(Cl)cn2)CC1
- Activity [1]: 88%
- Activity [2]: 100%
- Activity [3]: 100%
- Activity [4]: 100%
- Activity [5]: 69%
- Activity [6]: 96%
- Cmax [7]: 329 ng/mL
- Activity [8]: 57%
- Activity [9]: 99%
- Activity [10]: 100%
- Activity [11]: 100%
- Activity [12]: 99%
- Activity [13]: 77%
- inhibition [14]: inactive
- Activity [15]: 94%
- Activity [16]: 100%
- Activity [17]: 84%
- Activity [18]: 93%
- GI50 [19]: 12 nM

— ChEMBL document CHEMBL4261600 (Eur J Med Chem, 2018)
